ChEMBL document CHEMBL1255479, “Preclinical characterization of the antiviral activity of SCH 900518 (narlaprevir), a novel mechanism-based inhibitor of hepatitis C virus NS3 protease” (Antimicrob Agents Chemother, 2010)
pKi: −log10 of the molar value. Activity calls are given as the source filed them. The rule behind the calls is not given here.

Columns and labels:
[1] = test system: Hepatitis C virus; assay: Resistance index, ratio of EC90 for Hepatitis C virus genotype 1b expressing NS3 protease T54A and A156T mutant to EC90 for wild type Hepatitis C virus genotype 1b after 3 days by RT-PCR method; assay type: functional, Hepacivirus hominis
How it was run: (§1)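 Replicons carrying mutant or wild-type NS3 protease treated 3 days; replicon RNA by real-time PCR against GAPDH. EC50 = concentration raising CT by 1 over projected baseline; EC90 = increase of 3.2. Index = mutant/wild-type fold increase, means of two or more experiments unless stated (some single experiment).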

[2] = test system: Hepatitis C virus; assay: Inhibition of Hepatitis C virus genotype 1b NS3 protease; set-up: species or system Hepatitis C virus subtype 1b
How it was run: (§2)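 Recombinant single-chain NS3-NS4A protease (genotypes 1a, 1b, 2a, 3a). Continuous spectrophotometric assay: enzyme added to an equal volume of buffer containing the chromogenic substrate acetyl-DTEDVVP(norvaline)-O-4-phenylazophenol. Absorbance was followed for 60 min at several inhibitor levels. Progress curves were fit to a modified Morrison equation. Overall K*i was derived from vs/vo versus [I], corrected using substrate concentration and Km.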

[3] = test system: Hepatitis C virus; assay: Antiviral activity against Hepatitis C virus genotype 1b assessed as decrease in RNA level after 3 days by RT-PCR method; assay type: functional, Hepacivirus hominis; details: 72 h
How it was run: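 Genotype 1b replicon cells seeded on collagen I-coated plates; compound added 24 h post-seeding and incubated 3 days. Cells lysed; replicon RNA by real-time PCR (TaqMan) with GAPDH RNA as endogenous control. EC50 = concentration giving a CT increase of 1 over projected baseline CT; EC90 = increase of 3.2. Triplicate measurements.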

[4] = Inhibition of Hepatitis C virus genotype 1a NS3 protease; set-up: species or system Hepatitis C virus subtype 1a; how it was run: as §2
[5] = Inhibition of Hepatitis C virus genotype 2a NS3 protease; set-up: species or system Hepatitis C virus subtype 2a; how it was run: as §2
[6] = test system: Hepatitis C virus; assay: Resistance index, ratio of EC50 for boceprevir-resistant Hepatitis C virus genotype 1b expressing NS3 protease V170A mutant to EC50 for wild type Hepatitis C virus genotype 1b after 3 days by RT-PCR method; assay type: functional, Hepacivirus hominis; how it was run: as §1
[7] = test system: Hepatitis C virus; assay: Resistance index, ratio of EC50 for boceprevir-resistant Hepatitis C virus genotype 1b expressing NS3 protease V36M and R155K mutant to EC50 for wild type Hepatitis C virus genotype 1b after 3 days by RT-PCR method; assay type: functional, Hepacivirus hominis; how it was run: as §1
[8] = test system: Hepatitis C virus; assay: Resistance index, ratio of EC50 for boceprevir-resistant Hepatitis C virus genotype 1b expressing NS3 protease A156S mutant to EC50 for wild type Hepatitis C virus genotype 1b after 3 days by RT-PCR method; assay type: functional, Hepacivirus hominis; how it was run: as §1
[9] = test system: Hepatitis C virus; assay: Ratio of Ki for boceprevir-resistant Hepatitis C virus genotype 1b NS3 protease V170A mutant to Ki for Hepatitis C virus genotype 1b NS3 protease; set-up: species or system Hepatitis C virus subtype 1b
How it was run: (§3)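 Recombinant single-chain NS3-NS4A protease (wild type or mutant) in a continuous spectrophotometric assay with chromogenic substrate acetyl-DTEDVVP(norvaline)-O-4-phenylazophenol. Absorbance followed over 60 min at several inhibitor concentrations. Progress curves fit to a modified Morrison equation; K*i derived using substrate concentration and Km. Values are mutant/wild-type fold increase, means of two or more experiments unless noted.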

[10] = test system: Hepatitis C virus; assay: Resistance index, ratio of EC50 for boceprevir-resistant Hepatitis C virus genotype 1b expressing NS3 protease T54A mutant to EC50 for wild type Hepatitis C virus genotype 1b after 3 days by RT-PCR method; assay type: functional, Hepacivirus hominis; how it was run: as §1
[11] = test system: Hepatitis C virus; assay: Resistance index, ratio of EC50 for boceprevir-resistant Hepatitis C virus genotype 1b expressing NS3 protease D168V mutant to EC50 for wild type Hepatitis C virus genotype 1b after 3 days by RT-PCR method; assay type: functional, Hepacivirus hominis; how it was run: as §1
[12] = test system: Hepatitis C virus; assay: Resistance index, ratio of EC50 for boceprevir-resistant Hepatitis C virus genotype 1b expressing NS3 protease A156T mutant to EC50 for wild type Hepatitis C virus genotype 1b after 3 days by RT-PCR method; assay type: functional, Hepacivirus hominis; how it was run: as §1
[13] = test system: Hepatitis C virus; assay: Ratio of Ki for boceprevir-resistant Hepatitis C virus genotype 1b NS3 protease R155K mutant to Ki for Hepatitis C virus genotype 1b NS3 protease; set-up: species or system Hepatitis C virus subtype 1b; how it was run: as §3
[14] = test system: Hepatitis C virus; assay: Antiviral activity against Hepatitis C virus genotype 1b assessed as log reduction in RNA level at 1.2 times EC90 after 14 days by RT-PCR method; assay type: functional, organism-based; details: Hepacivirus hominis
How it was run: (§4)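 Replicon cells kept on compound for up to 14 days, refreshed every 2–3 days and split at confluence. Replicon RNA by TaqMan: dCT = NS5B CT − GAPDH CT; ddCT = treated dCT − vehicle-control dCT; log RNA reduction = log(1/2^ddCT), with day 0 set to 0. Curve fit to one-phase exponential decay.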

[15] = test system: Hepatitis C virus; assay: Resistance index, ratio of EC90 for Hepatitis C virus genotype 1b expressing NS3 protease A156S mutant to EC90 for wild type Hepatitis C virus genotype 1b after 3 days by RT-PCR method; assay type: functional, Hepacivirus hominis; how it was run: as §1
[16] = test system: Hepatitis C virus; assay: Ratio of Ki for boceprevir-resistant Hepatitis C virus genotype 1b NS3 protease T54A mutant to Ki for Hepatitis C virus genotype 1b NS3 protease; set-up: species or system Hepatitis C virus subtype 1b; how it was run: as §3
[17] = test system: Hepatitis C virus; assay: Ratio of Ki for boceprevir-resistant Hepatitis C virus genotype 1b NS3 protease V36A mutant to Ki for Hepatitis C virus genotype 1b NS3 protease; set-up: species or system Hepatitis C virus subtype 1b; how it was run: as §3
[18] = test system: Hepatitis C virus; assay: Ratio of Ki for boceprevir-resistant Hepatitis C virus genotype 1b NS3 protease A156S mutant to Ki for Hepatitis C virus genotype 1b NS3 protease; set-up: species or system Hepatitis C virus subtype 1b; how it was run: as §3
[19] = test system: Hepatitis C virus; assay: Antiviral activity against Hepatitis C virus genotype 1b assessed as log reduction in RNA level at 5 times EC90 after 14 days by RT-PCR method; assay type: functional, organism-based; details: Hepacivirus hominis; how it was run: as §4
[20] = test system: Hepatitis C virus; assay: Ratio of Ki for boceprevir-resistant Hepatitis C virus genotype 1b NS3 protease V36M mutant to Ki for Hepatitis C virus genotype 1b NS3 protease; set-up: species or system Hepatitis C virus subtype 1b; how it was run: as §3
[21] = test system: Hepatitis C virus; assay: Resistance index, ratio of EC50 for boceprevir-resistant Hepatitis C virus genotype 1b expressing NS3 protease R155K mutant to EC50 for wild type Hepatitis C virus genotype 1b after 3 days by RT-PCR method; assay type: functional, Hepacivirus hominis; how it was run: as §1
[22] = test system: Hepatitis C virus; assay: Ratio of Ki for boceprevir-resistant Hepatitis C virus genotype 1b NS3 protease D168V mutant to Ki for Hepatitis C virus genotype 1b NS3 protease; set-up: species or system Hepatitis C virus subtype 1b; how it was run: as §3
[23] = Inhibition of Hepatitis C virus genotype 3a NS3 protease; set-up: species or system Hepatitis C virus subtype 3a; how it was run: as §2
[24] = test system: Hepatitis C virus; assay: Resistance index, ratio of EC50 for boceprevir-resistant Hepatitis C virus genotype 1b expressing NS3 protease V36M mutant to EC50 for wild type Hepatitis C virus genotype 1b after 3 days by RT-PCR method; assay type: functional, Hepacivirus hominis; how it was run: as §1
[25] = test system: Hepatitis C virus; assay: Resistance index, ratio of EC90 for Hepatitis C virus genotype 1b expressing NS3 protease A156T/V mutant to EC90 for wild type Hepatitis C virus genotype 1b after 3 days by RT-PCR method; assay type: functional, Hepacivirus hominis; how it was run: as §1
[26] = test system: Hepatitis C virus; assay: Ratio of Ki for boceprevir-resistant Hepatitis C virus genotype 1b NS3 protease A156T mutant to Ki for Hepatitis C virus genotype 1b NS3 protease; set-up: species or system Hepatitis C virus subtype 1b; how it was run: as §3
[27] = test system: Hepatitis C virus; assay: Ratio of Ki for boceprevir-resistant Hepatitis C virus genotype 1b NS3 protease T54S mutant to Ki for Hepatitis C virus genotype 1b NS3 protease; set-up: species or system Hepatitis C virus subtype 1b; how it was run: as §3
[28] = test system: Hepatitis C virus; assay: Resistance index, ratio of EC90 for Hepatitis C virus genotype 1b expressing NS3 protease T54A/S mutant to EC90 for wild type Hepatitis C virus genotype 1b after 3 days by RT-PCR method; assay type: functional, Hepacivirus hominis; how it was run: as §1
[29] = test system: Hepatitis C virus; assay: Ratio of Ki for boceprevir-resistant Hepatitis C virus genotype 1b NS3 protease T54S and R155K double-mutant to Ki for Hepatitis C virus genotype 1b NS3 protease; set-up: species or system Hepatitis C virus subtype 1b; how it was run: as §3
[30] = test system: Hepatitis C virus; assay: Ratio of Ki for boceprevir-resistant Hepatitis C virus genotype 1b NS3 protease V36M and R155K double-mutant to Ki for Hepatitis C virus genotype 1b NS3 protease; set-up: species or system Hepatitis C virus subtype 1b; how it was run: as §3
[31] = Cytotoxicity against human HuH7 cells by MTS assay; assay type: cell-based, Huh-7
[32] = test system: Hepatitis C virus; assay: Ratio of Ki for boceprevir-resistant Hepatitis C virus genotype 1b NS3 protease F43C mutant to Ki for Hepatitis C virus genotype 1b NS3 protease; set-up: species or system Hepatitis C virus subtype 1b; how it was run: as §3

SMILES: CCCC[C@H](NC(=O)[C@@H]1[C@@H]2[C@H](CN1C(=O)[C@@H](NC(=O)NC1(CS(=O)(=O)C(C)(C)C)CCCCC1)C(C)(C)C)C2(C)C)C(=O)C(=O)NC1CC1 [NARLAPREVIR]
- Ratio [1]: >600
- pKi [2]: 8.15
- EC90 [3]: 40 nM
- pKi [4]: 9.15
- pKi [5]: 8.52
- Ratio EC50 [6]: 10
- Ratio EC50 [7]: 130
- Ratio EC50 [8]: 70
- Ratio Ki [9]: 6
- Ratio EC50 [10]: 11
- Ratio EC50 [11]: 1
- Ratio EC50 [12]: > 1000
- Ratio Ki [13]: 8
- Activity [14]: Active
- Ratio [15]: 30
- Ratio Ki [16]: 8
- Ratio Ki [17]: 5
- Ratio Ki [18]: 100
- Activity [19]: Active
- Ratio Ki [20]: 3
- Ratio EC50 [21]: 15
- Ratio Ki [22]: 1
- pKi [23]: 8.15
- Ratio EC50 [24]: 8
- Ratio [25]: 500
- Ratio Ki [26]: 3000
- Ratio Ki [27]: 3
- Ratio [28]: 10
- Ratio Ki [29]: 58
- Ratio Ki [30]: 160
- CC50 [31]: > 25000 nM
- Ratio Ki [32]: 8
